Measurements: PMC12279052 (RSC Advances, 2025)

Tests used:
[1] = system: human hepatocellular carcinoma cell line HepG2; assay: Cell toxicity assay, MTT; format: cell-based; conditions: HepG2, MTT, 24 h, n = 3
[2] = system: Candida albicans ATCC10231; assay: Antimicrobial activity, broth dilution MIC; format: cell-based; conditions: C. albicans, n = 3
[3] = Octanol–water partition coefficient, shake-flask method; format: physicochemical
Outline: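 Shake-flask partitioning was run at 25 and 37 °C in water, SGF (pH 1.2), SIF (pH 6.8) or SBF (pH 7.4). Fluids were prepared per USP without enzyme and pre-saturated with n-octanol (24 h shaking, 24 h separation). Test compound in buffer-saturated octanol (5 mL) was shaken 24 h with 5 mL octanol-saturated buffer, then centrifuged 10 min. The octanol phase was read by UV at 200 nm, and log Ko/w = log Co/(C−Co).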

[4] = Aggregation in water by electrical conductivity; format: physicochemical; conditions: for cmc: conductivity, water; for ionization degree α: micelle (cmc); for ΔG^0m / ΔH^0m / ΔS^0m / −TΔS^0m: micellization (cmc)
Outline: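 Conductivity of aqueous test compound solutions was measured with a digital conductivity meter and electrode, calibrated against standard KCl, with a thermostat holding ±0.02 K and ±3% relative uncertainty. cmc and cac were taken from the break points, found by fitting the Aguiar equation. α came from the ratio of post- to pre-transition slopes (A2/A1), and micellization thermodynamic functions from the mass action model.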

[5] = Steady-state fluorescence with pyrene probe; format: physicochemical; conditions: 298.15 K
Outline: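 Pyrene (1 μM) served as probe at 298.15 K. Excitation was 335 nm, emission 355–650 nm, slits 2.5 nm, 700 V, 240 nm min−1, in a 1 cm quartz cuvette. cmc came from a Boltzmann fit of I1/I3 (373/384 nm). For Nagg, test compound at 2.5 cmc was quenched with cetylpyridinium chloride at 0.2–1.0 × 10−4 mol dm−3, and Nagg was derived from linear ln(I0/I) versus [Q].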

[6] = system: Escherichia coli ATCC25922; assay: Antibacterial activity, broth dilution MIC; format: cell-based; conditions: E. coli, n = 3
[7] = system: Staphylococcus aureus ATCC29213; assay: Antibacterial activity, broth dilution MIC; format: cell-based; conditions: S. aureus, n = 3
[8] = Density measurement, apparent molar volume at infinite dilution in water; format: physicochemical; conditions: aqueous solution
Outline: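 Solution density was measured with a vibrating-tube densitometer calibrated with dry air and double-distilled water, with Peltier temperature control at ±0.01 K and density uncertainty 2.0 × 10−4 g cm−3. Apparent molar volumes were computed versus molality. Infinite-dilution values came from the Redlich–Mayer equation with empirical parameters Sv and Bv.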

[9] = Thermal stability by TG/DTG; format: physicochemical; conditions: first decomposition process, 10 K min^−1, argon
Outline: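 Simultaneous thermal analysis ran from 30–500 °C at 10 K min−1 on 3–5 mg sample in an Al2O3 crucible, with α-Al2O3 as reference. Argon served as protective gas at 20 mL min−1 and as purge gas at 60 mL min−1.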

[10] = system: Cutibacterium acnes ATCC6919; assay: Antibacterial activity, broth dilution MIC; format: cell-based; conditions: C. acnes, n = 3
[11] = Conductivity in low concentration region; format: physicochemical; conditions: in water
Outline: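 Conductivity of aqueous test compound solutions was measured at each temperature in double-distilled deionized water (0.8 − 1.0 × 10−4 S m−1 at 298.15 K). The digital meter and electrode were calibrated with standard KCl, and the thermostat held ±0.02 K; relative standard uncertainty was ±3%.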

[12] = system: human lung cancer cell line A549; assay: Cell toxicity assay, MTT; format: cell-based; conditions: A549, MTT, 24 h, n = 3

In the case of `CCCCCCCCCCC(=O)O.O=C1CCC[C@@H]2[C@H]3CCCN4CCC[C@@H](CN12)[C@@H]34` [[Mat][C11]], the IC50 [1] is reported as 450 µM, the MIC [2] is reported as 460 µM and the “Log K o/w” value ([3]; pH = 1.2 (SGF), 25 °C) is reported as −0.32. For the same molecule, the “Log K o/w” value ([3]; pH = 1.2 (SGF), 37 °C) was 0.26, the “Log K o/w” value ([3]; pH = 6.8 (SIF), 25 °C) was 0.04 and the “Log K o/w” value ([3]; pH = 6.8 (SIF), 37 °C) was 0.35. The “Log K o/w” value ([3]; pH = 7.0 (ultrapure water), 25 °C) was 0.77, the “Log K o/w” value ([3]; pH = 7.0 (ultrapure water), 37 °C) was 0.91 and the “Log K o/w” value ([3]; pH = 7.4 (SBF), 25 °C) was 1.20. For the same molecule, the “Log K o/w” value ([3]; pH = 7.4 (SBF), 37 °C) was 1.27, the cmc ([4]; 293.15 K) was 0.00385 mol/kg and the cmc ([4]; 298.15 K) was 0.00395 mol/kg. The cmc ([4]; 303.15 K) was 0.00402 mol/kg, the cmc ([4]; 308.15 K) was 0.00407 mol/kg and the cmc ([4]; 313.15 K) was 0.00411 mol/kg. For the same molecule, the “ionization degree α” value ([4]; 293.15 K) was 0.8532, the “ionization degree α” value ([4]; 298.15 K) was 0.8429 and the “ionization degree α” value ([4]; 303.15 K) was 0.8267. The “ionization degree α” value ([4]; 308.15 K) was 0.8151, the “ionization degree α” value ([4]; 313.15 K) was 0.7968 and the “ΔG^0m” value ([4]; 293.15 K) was -6.398 kcal/mol. The “ΔH^0m” value ([4]; 293.15 K) was -1.04 kcal/mol, the “ΔS^0m” value ([4]; 293.15 K) was 76.44 J mol^−1 K^−1 and the “−TΔS^0m” value ([4]; 293.15 K) was -5.356 kcal/mol. The “ΔG^0m” value ([4]; 298.15 K) was -6.546 kcal/mol, the “ΔH^0m” value ([4]; 298.15 K) was -0.872 kcal/mol and the “ΔS^0m” value ([4]; 298.15 K) was 79.65 J mol^−1 K^−1. For the same molecule, the “−TΔS^0m” value ([4]; 298.15 K) was -5.676 kcal/mol, the “ΔG^0m” value ([4]; 303.15 K) was -6.738 kcal/mol and the “ΔH^0m” value ([4]; 303.15 K) was -0.688 kcal/mol. For the same molecule, the “ΔS^0m” value ([4]; 303.15 K) was 83.51 J mol^−1 K^−1, the “−TΔS^0m” value ([4]; 303.15 K) was -6.052 kcal/mol and the “ΔG^0m” value ([4]; 308.15 K) was -6.907 kcal/mol. The “ΔH^0m” value ([4]; 308.15 K) was -0.483 kcal/mol, the “ΔS^0m” value ([4]; 308.15 K) was 87.26 J mol^−1 K^−1 and the “−TΔS^0m” value ([4]; 308.15 K) was -6.427 kcal/mol. For the same molecule, the “ΔG^0m” value ([4]; 313.15 K) was -7.122 kcal/mol, the “ΔH^0m” value ([4]; 313.15 K) was -0.258 kcal/mol and the “ΔS^0m” value ([4]; 313.15 K) was 91.70 J mol^−1 K^−1. For the same molecule, the “−TΔS^0m” value ([4]; 313.15 K) was -6.864 kcal/mol, the cmc ([5]; Fluorescence (pyrene I1/I3), water) was 0.00384 mol/kg and the “N agg (aggregation number)” value ([5]; ST = 2.5 cmc, fluorescence quenching with CPC) was 77. For the same molecule, the MIC [6] was 28800 µM, the MIC [7] was 900 µM and the “Apparent molar volume at infinite dilution V^0 2,φ” value (“Apparent molar volume” for short) ([8]; 293.15 K) was 386.51 ± 0.35 cm^3 mol^−1. The “Apparent molar volume” value ([8]; 298.15 K) was 389.66 ± 0.38 cm^3 mol^−1, the “Apparent molar volume” value ([8]; 303.15 K) was 392.77 ± 0.34 cm^3 mol^−1 and the “Apparent molar volume” value ([8]; 308.15 K) was 396.26 ± 0.38 cm^3 mol^−1. For the same molecule, the “T onset (onset decomposition temperature)” value [9] was 199.4 °C, the MIC [10] was 460 µM and the “Association constant KA” value ([11]; 298.15 K) was 19.06 ± 1.31 dm^3 mol^−1. For the same molecule, the “Limiting molar conductivity Λ0” value ([11]; 298.15 K) was 44.67 ± 0.06 S cm^2 mol^−1, the “Association constant KA” value ([11]; 303.15 K) was 7.36 ± 1.09 dm^3 mol^−1 and the “Limiting molar conductivity Λ0” value ([11]; 303.15 K) was 49.46 ± 0.06 S cm^2 mol^−1. For the same molecule, the “Association constant KA” value ([11]; 308.15 K) was 2.04 ± 1.14 dm^3 mol^−1, the “Limiting molar conductivity Λ0” value ([11]; 308.15 K) was 55.26 ± 0.07 S cm^2 mol^−1 and the IC50 [12] was 710 µM.
